According to PMC7668563 (International journal of molecular biology (Edmond, Okla.), 2020):
Like-named read-outs stand apart in the source and are kept apart here.

What was measured:
[1] = tested on: human breast adenocarcinoma cell line, MCF-7; assay: MTT cell viability assay on MCF-7, 72 h exposure; assay type: cell-based; conditions: for IC50 (±SD), MCF-7: MCF-7, 72 h of exposure
In short: (§1)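 HT-29 was grown in McCoy's 5A with 10% FBS. MCF-7 was grown in MEM with 10% FBS and 0.01 mg/mL insulin. Both were kept at 37°C, 5% CO2, trypsinized at 70–80% confluency and seeded at 1.5×10^4 cells/well for 24 h. Cells were then exposed for 72 h to test compound in 5% DMSO/95% medium, with DMSO-medium controls. MTT was added as a 2.67 mg/mL solution for 2 h. Formazan was dissolved in 10% Triton X-100/isopropanol and read at A570 minus A620. IC50 came from a sigmoidal fit of viability vs log concentration, eight replicas, triplicate, ±SD.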

[2] = target: T1, apo-human transferrin (apo-hTf) (Homo sapiens, UniProt P02787); assay: Fluorescence resonance energy transfer; assay type: binding; conditions: for Förster critical energy transfer distance R0 / binding distance r (donor-acceptor): k^2=2/3, n=1.336, ØD=0.118; for efficiency of energy transfer E: room temperature, 1.0×10^−5 mol L^−1 each
In short: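 Emission spectrum of 1.0×10−5 mol L−1 apo-hTf and absorption spectrum of 1.0×10−5 mol L−1 test compound were recorded in 20 mM Tris-HCl pH 7.4 at room temperature, 260–450 nm, and their spectral overlap determined. E was calculated from apo-hTf fluorescence without and with equimolar test compound. R0 and donor–acceptor distance r came from Förster equations.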

[3] = tested on: human colorectal adenocarcinoma cell line, HT-29; assay: MTT cell viability assay on HT-29, 72 h exposure; assay type: cell-based; conditions: read-out: IC50 (±SD), HT-29, HT-29, 72 h of exposure
In short: as §1

[4] = target: T1, apo-human transferrin (apo-hTf); assay: Far-UV circular dichroism titration of apo-hTf, secondary structure content
In short: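 Apo-hTf (4.0×10−7 mol L−1) in 2 mM Tris-HCl pH 7.4 was titrated with a 1.0×10−3 mol L−1 stock of test compound in Tris-HCl/2% DMSO, to final 0–2.4×10−6 mol L−1. Far-UV CD was recorded from 190–250 nm under nitrogen in a 1.0 cm cell: six scans at 100 nm/min. Baseline was buffer ± DMSO at room temperature. α-Helix was derived from MRE at 208 nm; β-sheet and random coil by the CD-RRG method.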

[5] = target: T1, apo-human transferrin (apo-hTf); assay: Thermodynamic parameters of apo-hTf complex formation; assay type: binding; conditions: for ∆H° / ∆S°: pH 7.4, from Ksv at 296-317 K
In short: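 Ksv values were obtained from apo-hTf fluorescence quenching at pH 7.4 at 296, 303, 310 and 317 K. ΔH°, ΔS° and ΔG° were derived from linear regression of ln(Ksv) vs 1/T (Van't Hoff equation).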

[6] = target: T1, apo-human transferrin (apo-hTf); conditions: cited from earlier work; for Ka: Cp2VCl2 bound to apo-hTf
[7] = target: T1, apo-human transferrin (apo-hTf); assay: Fluorescence quenching of apo-hTf; assay type: binding; conditions: for biomolecular quenching rate constant kq: kq=Ksv/τ0; for Stern-Volmer quenching constant Ksv / number of binding sites n: pH 7.4; for quenching association constant Ka: pH 7.4, modified Stern-Volmer
In short: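 Intrinsic fluorescence of apo-hTf in Tris-HCl pH 7.4 was titrated with test compound (Tris-HCl/2% DMSO). Conditions: excitation 280 nm, emission 290–500 nm, slits 10/5 nm, 1.0 cm quartz cell, at 296, 303, 310 and 317 K, triplicate titrations. Intensities were corrected for inner filter effect using absorbances at excitation and emission wavelengths. Ksv came from Stern-Volmer plots of F0/F vs [Q]; kq = Ksv/τ0 (τ0 ~1.0×10−8); Ka and n came from the modified Stern-Volmer equation.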

[8] = target: T1, apo-human transferrin (apo-hTf); assay: UV-Vis absorbance titration of apo-hTf; assay type: binding; conditions: for Ka at 280 nm: absorbance at 280 nm; for Association constants, Ka, 280 nm: absorbance of apo-hTf at 280 nm
[9] = apo-hTf:Cp2VCl2 complex, ref Zhang et al. 64

T1 sequence (P02787 20-698): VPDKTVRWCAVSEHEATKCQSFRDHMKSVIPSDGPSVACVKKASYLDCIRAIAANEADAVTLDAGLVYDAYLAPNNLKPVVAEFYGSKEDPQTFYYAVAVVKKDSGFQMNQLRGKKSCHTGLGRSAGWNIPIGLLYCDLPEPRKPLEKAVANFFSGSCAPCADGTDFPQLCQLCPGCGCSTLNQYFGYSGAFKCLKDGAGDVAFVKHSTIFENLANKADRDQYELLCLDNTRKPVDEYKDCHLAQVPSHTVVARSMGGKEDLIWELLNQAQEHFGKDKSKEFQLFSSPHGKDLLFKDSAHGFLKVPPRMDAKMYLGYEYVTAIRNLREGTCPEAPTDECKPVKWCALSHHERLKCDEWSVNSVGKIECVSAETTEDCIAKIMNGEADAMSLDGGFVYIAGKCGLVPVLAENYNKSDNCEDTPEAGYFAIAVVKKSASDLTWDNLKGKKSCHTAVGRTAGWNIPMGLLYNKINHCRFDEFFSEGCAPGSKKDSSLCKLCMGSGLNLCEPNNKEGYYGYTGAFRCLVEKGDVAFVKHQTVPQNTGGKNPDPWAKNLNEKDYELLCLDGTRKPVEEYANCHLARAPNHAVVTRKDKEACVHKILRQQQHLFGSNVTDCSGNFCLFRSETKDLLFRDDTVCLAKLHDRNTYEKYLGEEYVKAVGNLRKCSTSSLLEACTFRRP

With `[Cl-].[Cl-].[V+4].c1cc[cH-]c1.c1cc[cH-]c1` [Cp2VCl2] the IC50 ([1]; read-out: IC50 (±SD), MCF-7, MCF-7, 72 h of exposure) was 50 µM, the “Förster critical energy transfer distance R0” value [2] was 1.78 nm and the “binding distance r (donor-acceptor)” value [2] was 2.08 nm. The “efficiency of energy transfer E” value [2] was 0.281, the IC50 [3] was 33 µM and the “other secondary structure content of apo-hTf” value ([4]; compound concentration 0.4 (M)) was 20%. For the same compound, the “random coil content of apo-hTf” value ([4]; compound concentration 0.4 (M)) was 33.7%, the “α-helix content of apo-hTf” value ([4]; compound concentration 0.4 (M)) was 28.4% and the “β-sheet content of apo-hTf” value ([4]; compound concentration 0.4 (M)) was 17.9%. For the same compound, the “other secondary structure content of apo-hTf” value ([4]; compound concentration 0.8 (M)) was 20.1%, the “random coil content of apo-hTf” value ([4]; compound concentration 0.8 (M)) was 33.9% and the “α-helix content of apo-hTf” value ([4]; compound concentration 0.8 (M)) was 27.9%. For the same compound, the “β-sheet content of apo-hTf” value ([4]; compound concentration 0.8 (M)) was 18.1%, the “other secondary structure content of apo-hTf” value ([4]; compound concentration 1.2 (M)) was 20.4% and the “random coil content of apo-hTf” value ([4]; compound concentration 1.2 (M)) was 34.1%. For the same compound, the “α-helix content of apo-hTf” value ([4]; compound concentration 1.2 (M)) was 27.2%, the “β-sheet content of apo-hTf” value ([4]; compound concentration 1.2 (M)) was 18.3% and the “other secondary structure content of apo-hTf” value ([4]; compound concentration 1.6 (M)) was 20.7%. For the same compound, the “random coil content of apo-hTf” value ([4]; compound concentration 1.6 (M)) was 34.3%, the “α-helix content of apo-hTf” value ([4]; compound concentration 1.6 (M)) was 26.5% and the “β-sheet content of apo-hTf” value ([4]; compound concentration 1.6 (M)) was 18.5%. For the same compound, the “other secondary structure content of apo-hTf” value ([4]; compound concentration 2 (M)) was 20.8%, the “random coil content of apo-hTf” value ([4]; compound concentration 2 (M)) was 34.5% and the “α-helix content of apo-hTf” value ([4]; compound concentration 2 (M)) was 25.8%. The “β-sheet content of apo-hTf” value ([4]; compound concentration 2 (M)) was 18.9%, the “other secondary structure content of apo-hTf” value ([4]; compound concentration 2.4 (M)) was 21.1% and the “random coil content of apo-hTf” value ([4]; compound concentration 2.4 (M)) was 34.6%. For the same compound, the “α-helix content of apo-hTf” value ([4]; compound concentration 2.4 (M)) was 25.1%, the “β-sheet content of apo-hTf” value ([4]; compound concentration 2.4 (M)) was 19.2% and the “∆G°” value ([5]; 296 K) was -6.169 kcal/mol. For the same compound, the “∆G°” value ([5]; 303 K) was -6.379 kcal/mol, the “∆G°” value ([5]; 310 K) was -6.587 kcal/mol and the “∆G°” value ([5]; 317 K) was -6.797 kcal/mol. The “∆H°” value [5] was 2.713 kcal/mol, the “∆S°” value [5] was 125.52 J/mol K and the Ka ([6]; ref Du et al. 63) was 137000 M⁻¹. For the same compound, the Ka ([6]; ref Zhang et al. 64) was 32800 M⁻¹, the Ksv [6, 9] was 30400 M⁻¹ and the kq [6, 9] was 3.04e+12 M⁻¹ s⁻¹. For the same compound, the “biomolecular quenching rate constant kq” value ([7]; 296 K) was 3.564e+12 M⁻¹ s⁻¹, the “Stern-Volmer quenching constant Ksv” value ([7]; 296 K) was 35640 M⁻¹ and the “number of binding sites n” value ([7]; 296 K) was 1.23. The “quenching association constant Ka” value ([7]; 296 K) was 444400 M⁻¹, the “biomolecular quenching rate constant kq” value ([7]; 303 K) was 4.085e+12 M⁻¹ s⁻¹ and the “Stern-Volmer quenching constant Ksv” value ([7]; 303 K) was 40850 M⁻¹. For the same compound, the “number of binding sites n” value ([7]; 303 K) was 1.2, the “quenching association constant Ka” value ([7]; 303 K) was 337500 M⁻¹ and the “biomolecular quenching rate constant kq” value ([7]; 310 K) was 4.26e+12 M⁻¹ s⁻¹. The “Stern-Volmer quenching constant Ksv” value ([7]; 310 K) was 42600 M⁻¹, the “number of binding sites n” value ([7]; 310 K) was 1.16 and the “quenching association constant Ka” value ([7]; 310 K) was 240500 M⁻¹. The “biomolecular quenching rate constant kq” value ([7]; 317 K) was 4.936e+12 M⁻¹ s⁻¹, the “Stern-Volmer quenching constant Ksv” value ([7]; 317 K) was 49360 M⁻¹ and the “number of binding sites n” value ([7]; 317 K) was 1.11. For the same compound, the “quenching association constant Ka” value ([7]; 317 K) was 159800 M⁻¹, the “Ka at 280 nm” value [8] was 3240 M⁻¹ and the “Ka at 361 nm” value ([8]; absorbance at 361 nm) was 2670 M⁻¹. For the same compound, the “Association constants, Ka, 280 nm” value ([8]; pH 7.4) was 3.24 10^3 M^−1 and the “Association constants, Ka, 361 nm” value ([8]; absorbance of apo-hTf at 361 nm, pH 7.4) was 2.67 10^3 M^−1.

In the case of `[Cl][Zr+2][Cl].c1cc[cH-]c1.c1cc[cH-]c1` [Cp2ZrCl2], the “IC50 (±SD), MCF-7” value [1] is reported as “proliferative activity”, the “IC50 (±SD), MCF-7” value ([1]; listed as Cp^2ZrCl^2) is reported as “Proliferative” and the “Förster critical energy transfer distance R0” value [2] is reported as 7.3 nm. For the same compound, the “binding distance r (donor-acceptor)” value [2] was 10.03 nm, the “efficiency of energy transfer E” value [2] was 0.129 and the IC50 [3] was 774 µM. The “other secondary structure content of apo-hTf” value ([4]; compound concentration 0.4 (M)) was 18.9%, the “random coil content of apo-hTf” value ([4]; compound concentration 0.4 (M)) was 33.8% and the “α-helix content of apo-hTf” value ([4]; compound concentration 0.4 (M)) was 29.2%. For the same compound, the “β-sheet content of apo-hTf” value ([4]; compound concentration 0.4 (M)) was 18.1%, the “other secondary structure content of apo-hTf” value ([4]; compound concentration 0.8 (M)) was 18.8% and the “random coil content of apo-hTf” value ([4]; compound concentration 0.8 (M)) was 33.9%. The “α-helix content of apo-hTf” value ([4]; compound concentration 0.8 (M)) was 29.1%, the “β-sheet content of apo-hTf” value ([4]; compound concentration 0.8 (M)) was 18.2% and the “other secondary structure content of apo-hTf” value ([4]; compound concentration 1.2 (M)) was 18.8%. The “random coil content of apo-hTf” value ([4]; compound concentration 1.2 (M)) was 33.9%, the “α-helix content of apo-hTf” value ([4]; compound concentration 1.2 (M)) was 29% and the “β-sheet content of apo-hTf” value ([4]; compound concentration 1.2 (M)) was 18.3%. The “other secondary structure content of apo-hTf” value ([4]; compound concentration 1.6 (M)) was 18.9%, the “random coil content of apo-hTf” value ([4]; compound concentration 1.6 (M)) was 33.9% and the “α-helix content of apo-hTf” value ([4]; compound concentration 1.6 (M)) was 28.8%. The “β-sheet content of apo-hTf” value ([4]; compound concentration 1.6 (M)) was 18.4%, the “other secondary structure content of apo-hTf” value ([4]; compound concentration 2 (M)) was 18.9% and the “random coil content of apo-hTf” value ([4]; compound concentration 2 (M)) was 34%. The “α-helix content of apo-hTf” value ([4]; compound concentration 2 (M)) was 28.6%, the “β-sheet content of apo-hTf” value ([4]; compound concentration 2 (M)) was 18.5% and the “other secondary structure content of apo-hTf” value ([4]; compound concentration 2.4 (M)) was 18.9%. The “random coil content of apo-hTf” value ([4]; compound concentration 2.4 (M)) was 34.1%, the “α-helix content of apo-hTf” value ([4]; compound concentration 2.4 (M)) was 28.4% and the “β-sheet content of apo-hTf” value ([4]; compound concentration 2.4 (M)) was 18.6%. The “∆G°” value ([5]; 296 K) was -4.57 kcal/mol, the “∆G°” value ([5]; 303 K) was -4.584 kcal/mol and the “∆G°” value ([5]; 310 K) was -4.598 kcal/mol. The “∆G°” value ([5]; 317 K) was -4.613 kcal/mol, the “∆H°” value [5] was -3.975 kcal/mol and the “∆S°” value [5] was 8.41 J/mol K. For the same compound, the “biomolecular quenching rate constant kq” value ([7]; 296 K) was 2.39e+11 M⁻¹ s⁻¹, the “Stern-Volmer quenching constant Ksv” value ([7]; 296 K) was 2390 M⁻¹ and the “number of binding sites n” value ([7]; 296 K) was 1.07. For the same compound, the “quenching association constant Ka” value ([7]; 296 K) was 4400 M⁻¹, the “biomolecular quenching rate constant kq” value ([7]; 303 K) was 1.97e+11 M⁻¹ s⁻¹ and the “Stern-Volmer quenching constant Ksv” value ([7]; 303 K) was 1970 M⁻¹. The “number of binding sites n” value ([7]; 303 K) was 1.03, the “quenching association constant Ka” value ([7]; 303 K) was 2600 M⁻¹ and the “biomolecular quenching rate constant kq” value ([7]; 310 K) was 1.79e+11 M⁻¹ s⁻¹. The “Stern-Volmer quenching constant Ksv” value ([7]; 310 K) was 1790 M⁻¹, the “number of binding sites n” value ([7]; 310 K) was 1.01 and the “quenching association constant Ka” value ([7]; 310 K) was 2000 M⁻¹. The “biomolecular quenching rate constant kq” value ([7]; 317 K) was 1.5e+11 M⁻¹ s⁻¹, the “Stern-Volmer quenching constant Ksv” value ([7]; 317 K) was 1500 M⁻¹ and the “number of binding sites n” value ([7]; 317 K) was 1. The “quenching association constant Ka” value ([7]; 317 K) was 1600 M⁻¹, the “Ka at 280 nm” value [8] was 2220 M⁻¹ and the “Association constants, Ka, 280 nm” value ([8]; pH 7.4) was 2.22 10^3 M^−1.
